In brackets after ≈: the same amount, converted by molar mass.
Experiments:
Assay type in all cases: functional
Enterococcus faecalis = test: Antibacterial activity against Streptococcus faecalis MTCC 3382 after 18 hrs by broth microdilution method; conditions: MTCC 3382, 18 h
Staphylococcus aureus = test: Antibacterial activity against Staphylococcus aureus MTCC 3160 after 18 hrs by broth microdilution method; conditions: MTCC 3160, 18 h
Bacillus subtilis = test: Antibacterial activity against Bacillus subtilis MTCC 297 after 18 hrs by broth microdilution method; conditions: MTCC 297, 18 h
Pseudomonas aeruginosa = test: Antibacterial activity against Pseudomonas aeruginosa MTCC 1034 after 18 hrs by broth microdilution method; conditions: MTCC 1034, 18 h
Klebsiella pneumoniae = test: Antibacterial activity against Klebsiella pneumoniae MTCC 3384 after 18 hrs by broth microdilution method; conditions: MTCC 3384, 18 h
Escherichia coli = test: Antibacterial activity against Escherichia coli MTCC 1089 after 18 hrs by broth microdilution method; conditions: MTCC 1089, 18 h
Candida albicans = test: Antifungal activity against Candida albicans after 48 to 72 hrs by broth microdilution method
Procedure, shortened: (§1)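 Test compounds were prepared as 10 mg/ml DMSO stocks and serially diluted twofold in Sabouraud's dextrose broth over 500, 250, 125, 62.5, 31.25, 16, 8, 4, 2 and 1, alongside fluconazole as reference. Plates were inoculated with 1–5 × 10⁴ cfu/ml and held at 25 °C for 48–72 h. The MIC was the lowest concentration showing no visible growth.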

Aspergillus fumigatus = test: Antifungal activity against Aspergillus fumigatus after 48 to 72 hrs by broth microdilution method; procedure, shortened: as §1
Aspergillus niger = test: Antifungal activity against Aspergillus niger after 48 to 72 hrs by broth microdilution method; procedure, shortened: as §1
Penicillium chrysogenum = test: Antifungal activity against Penicillium chrysogenum after 48 to 72 hrs by broth microdilution method; procedure, shortened: as §1
Mucor = test: Antifungal activity against Mucor fuscus after 48 to 72 hrs by broth micro dilution method; procedure, shortened: as §1
Fusarium oxysporum = test: Antifungal activity against Fusarium oxysporum after 48 to 72 hrs by broth microdilution method; procedure, shortened: as §1

| Structure (SMILES) | MIC (Enterococcus faecalis) [µg/mL] | MIC (Staphylococcus aureus) [µg/mL] | MIC (Bacillus subtilis) [µg/mL] | MIC (Pseudomonas aeruginosa) [µg/mL] | MIC (Klebsiella pneumoniae) [µg/mL] | MIC (Escherichia coli) [µg/mL] | MIC (Candida albicans) [µg/mL] | MIC (Aspergillus fumigatus) [µg/mL] | MIC (Aspergillus niger) [µg/mL] | MIC (Penicillium chrysogenum) [µg/mL] | MIC (Mucor) [µg/mL] | MIC (Fusarium oxysporum) [µg/mL] |
| --- | --- | --- | --- | --- | --- | --- | --- | --- | --- | --- | --- | --- |
| Cc1ccc(NS(=O)(=O)c2cc3c(CN=[N+]=[N-])cc(=O)oc3cc2C)cc1Cl | 8 (≈ 19.1 µM) | 8 (≈ 19.1 µM) | 4 (≈ 9.55 µM) | 1 (≈ 2.39 µM) | 8 (≈ 19.1 µM) | > 500 | 31.2 (≈ 74.6 µM) | 16 (≈ 38.2 µM) | 16 (≈ 38.2 µM) | 4 (≈ 9.55 µM) | 16 (≈ 38.2 µM) | 1 (≈ 2.39 µM) |
| O=C(O)c1cn(C2CC2)c2cc(N3CCNCC3)c(F)cc2c1=O [CIPROFLOXACIN] | 1 (≈ 3.02 µM) | 1 (≈ 3.02 µM) | 1 (≈ 3.02 µM) | 1 (≈ 3.02 µM) | 1 (≈ 3.02 µM) |  |  |  |  |  |  |  |
| Cc1ccc(NS(=O)(=O)c2cc3c(CN=[N+]=[N-])cc(=O)oc3cc2C)c(C)c1 | 62.5 (≈ 157 µM) | 16 (≈ 40.2 µM) | 125 (≈ 314 µM) | 4 (≈ 10 µM) | 62.5 (≈ 157 µM) | > 500 | 8 (≈ 20.1 µM) | 16 (≈ 40.2 µM) | 4 (≈ 10 µM) | 31.2 (≈ 78.4 µM) | 16 (≈ 40.2 µM) | 1 (≈ 2.51 µM) |
| Cc1cc([N+](=O)[O-])ccc1NS(=O)(=O)c1cc2c(CN=[N+]=[N-])cc(=O)oc2cc1C | 4 (≈ 9.32 µM) | 16 (≈ 37.3 µM) | 4 (≈ 9.32 µM) | 125 (≈ 291 µM) | 31.2 (≈ 72.8 µM) | 125 (≈ 291 µM) | 16 (≈ 37.3 µM) | 8 (≈ 18.6 µM) | 4 (≈ 9.32 µM) | 2 (≈ 4.66 µM) | 2 (≈ 4.66 µM) | 2 (≈ 4.66 µM) |
| Cc1cc2oc(=O)cc(CN=[N+]=[N-])c2cc1S(=O)(=O)Nc1ccc(Br)cc1 | 1 (≈ 2.23 µM) | 16 (≈ 35.6 µM) | > 500 | 1 (≈ 2.23 µM) | 1 (≈ 2.23 µM) | > 500 | 125 (≈ 278 µM) | > 500 | > 500 | 16 (≈ 35.6 µM) | 250 (≈ 556 µM) | 1 (≈ 2.23 µM) |
| OC(Cn1cncn1)(Cn1cncn1)c1ccc(F)cc1F [FLUCONAZOLE] |  |  |  |  |  |  | 8 (≈ 26.1 µM) | 8 (≈ 26.1 µM) | 8 (≈ 26.1 µM) | 8 (≈ 26.1 µM) | 8 (≈ 26.1 µM) | 8 (≈ 26.1 µM) |
| Cc1ccc(NS(=O)(=O)c2cc3c(CN=[N+]=[N-])cc(=O)oc3cc2C)cc1C | 8 (≈ 20.1 µM) | 4 (≈ 10 µM) | 31.2 (≈ 78.4 µM) | 125 (≈ 314 µM) | 125 (≈ 314 µM) | 125 (≈ 314 µM) | 8 (≈ 20.1 µM) | 8 (≈ 20.1 µM) | 4 (≈ 10 µM) | 2 (≈ 5.02 µM) | 1 (≈ 2.51 µM) | 1 (≈ 2.51 µM) |
| Cc1cc2oc(=O)cc(CBr)c2cc1S(=O)(=O)Cl | 16 (≈ 45.5 µM) | 16 (≈ 45.5 µM) | 16 (≈ 45.5 µM) | 125 (≈ 356 µM) | 125 (≈ 356 µM) | 125 (≈ 356 µM) | 8 (≈ 22.8 µM) | 4 (≈ 11.4 µM) | 4 (≈ 11.4 µM) | 1 (≈ 2.84 µM) | 1 (≈ 2.84 µM) | 1 (≈ 2.84 µM) |
| Cc1cc2oc(=O)cc(CN=[N+]=[N-])c2cc1S(=O)(=O)Nc1ccccc1 | 31.2 (≈ 84.4 µM) | 4 (≈ 10.8 µM) | 31.2 (≈ 84.4 µM) | 125 (≈ 337 µM) | 125 (≈ 337 µM) | 125 (≈ 337 µM) | 16 (≈ 43.2 µM) | 8 (≈ 21.6 µM) | 8 (≈ 21.6 µM) | 2 (≈ 5.4 µM) | 4 (≈ 10.8 µM) | 4 (≈ 10.8 µM) |
| Cc1cc2oc(=O)cc(CN=[N+]=[N-])c2cc1S(=O)(=O)Nc1ccc(Cl)cc1 | 4 (≈ 9.88 µM) | 8 (≈ 19.8 µM) | 16 (≈ 39.5 µM) | 1 (≈ 2.47 µM) | 1 (≈ 2.47 µM) | > 500 | 8 (≈ 19.8 µM) | 125 (≈ 309 µM) | 31.2 (≈ 77.2 µM) | 16 (≈ 39.5 µM) | 16 (≈ 39.5 µM) | 1 (≈ 2.47 µM) |
| Cc1cc2oc(=O)cc(CN=[N+]=[N-])c2cc1S(=O)(=O)Nc1c(C)cccc1C | > 500 | 125 (≈ 314 µM) | > 500 | 2 (≈ 5.02 µM) | 1 (≈ 2.51 µM) | > 500 | 8 (≈ 20.1 µM) | 2 (≈ 5.02 µM) | 8 (≈ 20.1 µM) | 31.2 (≈ 78.4 µM) | 16 (≈ 40.2 µM) | 1 (≈ 2.51 µM) |
| COc1cccc(NS(=O)(=O)c2cc3c(CN=[N+]=[N-])cc(=O)oc3cc2C)c1 | 1 (≈ 2.5 µM) | 16 (≈ 40 µM) | > 500 | 1 (≈ 2.5 µM) | 2 (≈ 4.99 µM) | > 500 | 8 (≈ 20 µM) | 31.2 (≈ 78 µM) | 2 (≈ 4.99 µM) | 125 (≈ 312 µM) | 4 (≈ 9.99 µM) | 1 (≈ 2.5 µM) |
| Cc1cc2oc(=O)cc(CN=[N+]=[N-])c2cc1S(=O)(=O)Nc1cccc([N+](=O)[O-])c1 | 8 (≈ 19.3 µM) | 4 (≈ 9.63 µM) | 8 (≈ 19.3 µM) | 125 (≈ 301 µM) | 125 (≈ 301 µM) | 125 (≈ 301 µM) | 16 (≈ 38.5 µM) | 8 (≈ 19.3 µM) | 8 (≈ 19.3 µM) | 2 (≈ 4.81 µM) | 4 (≈ 9.63 µM) | 2 (≈ 4.81 µM) |
| Cc1cccc(NS(=O)(=O)c2cc3c(CN=[N+]=[N-])cc(=O)oc3cc2C)c1 | 250 (≈ 650 µM) | 16 (≈ 41.6 µM) | 16 (≈ 41.6 µM) | 2 (≈ 5.2 µM) | 4 (≈ 10.4 µM) | > 500 | 4 (≈ 10.4 µM) | 8 (≈ 20.8 µM) | 1 (≈ 2.6 µM) | 8 (≈ 20.8 µM) | 62.5 (≈ 163 µM) | 125 (≈ 325 µM) |
| Cc1cc2oc(=O)cc(CN=[N+]=[N-])c2cc1S(=O)(=O)Nc1ccc(Cl)c(Cl)c1 | 16 (≈ 36.4 µM) | 4 (≈ 9.11 µM) | 2 (≈ 4.55 µM) | 8 (≈ 18.2 µM) | 1 (≈ 2.28 µM) | > 500 | 16 (≈ 36.4 µM) | 31.2 (≈ 71.1 µM) | 16 (≈ 36.4 µM) | 2 (≈ 4.55 µM) | 31.2 (≈ 71.1 µM) | 1 (≈ 2.28 µM) |
| Cc1cc2oc(=O)cc(CN=[N+]=[N-])c2cc1S(=O)(=O)Nc1cccc2ccccc12 | 2 (≈ 4.76 µM) | 16 (≈ 38.1 µM) | > 500 | 8 (≈ 19 µM) | 1 (≈ 2.38 µM) | > 500 | 8 (≈ 19 µM) | 2 (≈ 4.76 µM) | 1 (≈ 2.38 µM) | 16 (≈ 38.1 µM) | 31.2 (≈ 74.3 µM) | 1 (≈ 2.38 µM) |
| CCOc1ccc(NS(=O)(=O)c2cc3c(CN=[N+]=[N-])cc(=O)oc3cc2C)cc1 | 1 (≈ 2.41 µM) | 2 (≈ 4.83 µM) | > 500 | 62.5 (≈ 151 µM) | 16 (≈ 38.6 µM) | 62.5 (≈ 151 µM) | 16 (≈ 38.6 µM) | > 500 | 250 (≈ 603 µM) | > 500 | 62.5 (≈ 151 µM) | 1 (≈ 2.41 µM) |
| Cc1cc2oc(=O)cc(CN=[N+]=[N-])c2cc1S(=O)(=O)Cl | 31.2 (≈ 99.6 µM) | 4 (≈ 12.8 µM) | 31.2 (≈ 99.6 µM) | 125 (≈ 398 µM) | 125 (≈ 398 µM) | 125 (≈ 398 µM) | 8 (≈ 25.5 µM) | 8 (≈ 25.5 µM) | 8 (≈ 25.5 µM) | 4 (≈ 12.8 µM) | 2 (≈ 6.38 µM) | 2 (≈ 6.38 µM) |
